“And” between values parts separate entries of the source, which are not always exact repeats. Identical values can stand only once. “Also recorded” adds a separate entry of the source.
System: Japanese patients with advanced hepatocellular carcinoma
Experiment: Adverse events
Format: in vivo, human
Summary of the method: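 Oral test compound given twice daily, continuously, in 28-day cycles until progression or unacceptable AEs. Group I had mild liver impairment (Child–Pugh 5–6) and group II moderate impairment (Child–Pugh 7 or raised AST/ALT). AEs were recorded over the observation period and graded by CTCAE v3.0. The treated set was every patient receiving at least one dose, and analyses were descriptive.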

[1] = Group I (mild liver impairment), 150 mg b.i.d., n = 4
[2] = Group I (mild liver impairment), 200 mg b.i.d., n = 12
[3] = Group I (mild liver impairment), all patients, n = 16
[4] = Group I (mild liver impairment), n = 16, all grades
[5] = Group I (mild liver impairment), n = 16, grade ≥3
[6] = Group II (moderate liver impairment), 100 mg b.i.d., n = 3
[7] = Group II (moderate liver impairment), 150 mg b.i.d., n = 4
[8] = Group II (moderate liver impairment), 200 mg b.i.d., n = 7
[9] = Group II (moderate liver impairment), all patients, n = 14
[10] = Group II (moderate liver impairment), n = 14, all grades
[11] = Group II (moderate liver impairment), n = 14, grade ≥3

In the case of `COC(=O)c1ccc2c(c1)NC(=O)/C2=C(\Nc1ccc(N(C)C(=O)CN2CCN(C)CC2)cc1)c1ccccc1` [nintedanib], the “AEs leading to nintedanib discontinuation” value [1] is reported as 0 (0.0) n (%), the “AEs leading to nintedanib dose reduction” value [1] is reported as 0 (0.0) n (%) and the “Any AE” value [1] is reported as 4 (100.0) n (%). The “Investigator-defined drug-related AE” value [1] was 3 (75.0) n (%), the “Other significant AEs (leading to dose reduction or permanent discontinuation of nintedanib)” value [1] was 0 (0.0) n (%) and the “Serious AEs” value [1] was 0 (0.0) n (%). For the same compound, the “Serious AEs: Fatal” value [1] was 0 (0.0) n (%), the “Serious AEs: Immediately life-threatening” value [1] was 0 (0.0) n (%) and the “Serious AEs: Prolonged hospitalization” value [1] was 0 (0.0) n (%). For the same compound, the “Serious AEs: Required hospitalization” value [1] was 0 (0.0) n (%), the “AEs leading to nintedanib discontinuation” value [2] was 0 (0.0) n (%) and the “AEs leading to nintedanib dose reduction” value [2] was 5 (41.7) n (%). For the same compound, the “Any AE” value [2] was 12 (100.0) n (%), the “Investigator-defined drug-related AE” value [2] was 11 (91.7) n (%) and the “Other significant AEs (leading to dose reduction or permanent discontinuation of nintedanib)” value [2] was 5 (41.7) n (%). The “Serious AEs” value [2] was 4 (33.3) n (%), the “Serious AEs: Fatal” value [2] was 0 (0.0) n (%) and the “Serious AEs: Immediately life-threatening” value [2] was 0 (0.0) n (%). For the same compound, the “Serious AEs: Prolonged hospitalization” value [2] was 0 (0.0) n (%), the “Serious AEs: Required hospitalization” value [2] was 4 (33.3) n (%) and the “AEs leading to nintedanib discontinuation” value [3] was 0 (0.0) n (%). The “AEs leading to nintedanib dose reduction” value [3] was 5 (31.3) n (%), the “Any AE” value [3] was 16 (100.0) n (%) and the “Investigator-defined drug-related AE” value [3] was 14 (87.5) n (%). For the same compound, the “Other significant AEs (leading to dose reduction or permanent discontinuation of nintedanib)” value [3] was 5 (31.3) n (%), the “Serious AEs” value [3] was 4 (25.0) n (%) and the “Serious AEs: Fatal” value [3] was 0 (0.0) n (%). The “Serious AEs: Immediately life-threatening” value [3] was 0 (0.0) n (%), the “Serious AEs: Prolonged hospitalization” value [3] was 0 (0.0) n (%) and the “Serious AEs: Required hospitalization” value [3] was 4 (25.0) n (%). The Abdominal pain [4] was 4 (25.0), the “Any AE” value [4] was 16 (100) and the Ascites [4] was 1 (6.3). The Decreased appetite [4] was 6 (37.5), the Decreased platelet count [4] was 2 (12.5) and the Diarrhea [4] was 8 (50.0). For the same compound, the Fatigue [4] was 3 (18.8), the Hyperuricemia [4] was 1 (6.3) and the Hypoalbuminemia [4] was 2 (12.5). The “Increased ALT” value [4] was 1 (6.3), the “Increased AST” value [4] was 4 (25.0) and the Increased blood bilirubin [4] was 1 (6.3). For the same compound, the Malaise [4] was 4 (25.0), the Malignant neoplasm progression [4] was 1 (6.3) and the Nausea [4] was 7 (43.8). For the same compound, the Neutropenia [4] was 2 (12.5), the Pyrexia [4] was 2 (12.5) and the Vomiting [4] was 6 (37.5). For the same compound, the Abdominal pain [5] was 0 (0.0), the “Any AE” value [5] was 7 (43.8) and the Ascites [5] was 0 (0.0). The Decreased appetite [5] was 0 (0.0), the Decreased platelet count [5] was 2 (12.5) and the Diarrhea [5] was 1 (6.3). For the same compound, the Fatigue [5] was 1 (6.3), the Hyperuricemia [5] was 0 (0.0) and the Hypoalbuminemia [5] was 0 (0.0). The “Increased ALT” value [5] was 0 (0.0), the “Increased AST” value [5] was 0 (0.0) and the Increased blood bilirubin [5] was 0 (0.0). For the same compound, the Malaise [5] was 0 (0.0), the Malignant neoplasm progression [5] was 0 (0.0) and the Nausea [5] was 0 (0.0). For the same compound, the Neutropenia [5] was 0 (0.0), the Pyrexia [5] was 0 (0.0) and the Vomiting [5] was 0 (0.0). The “AEs leading to nintedanib discontinuation” value [6] was 0 (0.0) n (%), the “AEs leading to nintedanib dose reduction” value [6] was 1 (33.3) n (%) and the “Any AE” value [6] was 3 (100.0) n (%). The “Investigator-defined drug-related AE” value [6] was 3 (100.0) n (%), the “Other significant AEs (leading to dose reduction or permanent discontinuation of nintedanib)” value [6] was 1 (33.3) n (%) and the “Serious AEs” value [6] was 1 (33.3) n (%). For the same compound, the “Serious AEs: Fatal” value [6] was 0 (0.0) n (%), the “Serious AEs: Immediately life-threatening” value [6] was 0 (0.0) n (%) and the “Serious AEs: Prolonged hospitalization” value [6] was 0 (0.0) n (%). For the same compound, the “Serious AEs: Required hospitalization” value [6] was 1 (33.3) n (%), the “AEs leading to nintedanib discontinuation” value [7] was 0 (0.0) n (%) and the “AEs leading to nintedanib dose reduction” value [7] was 1 (25.0) n (%). For the same compound, the “Any AE” value [7] was 4 (100.0) n (%), the “Investigator-defined drug-related AE” value [7] was 4 (100.0) n (%) and the “Other significant AEs (leading to dose reduction or permanent discontinuation of nintedanib)” value [7] was 1 (25.0) n (%). For the same compound, the “Serious AEs” value [7] was 2 (50.0) n (%), the “Serious AEs: Fatal” value [7] was 1 (25.0) n (%) and the “Serious AEs: Immediately life-threatening” value [7] was 0 (0.0) n (%). The “Serious AEs: Prolonged hospitalization” value [7] was 0 (0.0) n (%), the “Serious AEs: Required hospitalization” value [7] was 2 (50.0) n (%) and the “AEs leading to nintedanib discontinuation” value [8] was 0 (0.0) n (%). The “AEs leading to nintedanib dose reduction” value [8] was 1 (14.3) n (%), the “Any AE” value [8] was 7 (100.0) n (%) and the “Investigator-defined drug-related AE” value [8] was 5 (71.4) n (%). The “Other significant AEs (leading to dose reduction or permanent discontinuation of nintedanib)” value [8] was 1 (14.3) n (%), the “Serious AEs” value [8] was 3 (42.9) n (%) and the “Serious AEs: Fatal” value [8] was 1 (14.3) n (%). The “Serious AEs: Immediately life-threatening” value [8] was 1 (14.3) n (%), the “Serious AEs: Prolonged hospitalization” value [8] was 1 (14.3) n (%) and the “Serious AEs: Required hospitalization” value [8] was 3 (42.9) n (%). For the same compound, the “AEs leading to nintedanib discontinuation” value [9] was 0 (0.0) n (%), the “AEs leading to nintedanib dose reduction” value [9] was 3 (21.4) n (%) and the “Any AE” value [9] was 14 (100.0) n (%). For the same compound, the “Investigator-defined drug-related AE” value [9] was 12 (85.7) n (%), the “Other significant AEs (leading to dose reduction or permanent discontinuation of nintedanib)” value [9] was 3 (21.4) n (%) and the “Serious AEs” value [9] was 6 (42.9) n (%). For the same compound, the “Serious AEs: Fatal” value [9] was 2 (14.3) n (%), the “Serious AEs: Immediately life-threatening” value [9] was 1 (7.1) n (%) and the “Serious AEs: Prolonged hospitalization” value [9] was 1 (7.1) n (%). The “Serious AEs: Required hospitalization” value [9] was 6 (42.9) n (%), the “Abdominal pain (upper abdominal pain for group II)” value [10] was 2 (14.3) and the “Any AE” value [10] was 14 (100). For the same compound, the Ascites [10] was 7 (50.0), the Decreased appetite [10] was 7 (50.0) and the Decreased platelet count [10] was 1 (7.1). For the same compound, the Diarrhea [10] was 6 (42.9), the Fatigue [10] was 5 (35.7) and the Hyperuricemia [10] was 3 (21.4). The Hypoalbuminemia [10] was 6 (42.9), the “Increased ALT” value [10] was 4 (28.6) and the “Increased AST” value [10] was 5 (35.7). The Increased blood bilirubin [10] was 4 (28.6), the Lymphopenia [10] was 2 (14.3) and the Malaise [10] was 3 (21.4). The Malignant neoplasm progression [10] was 4 (28.6), the Nausea [10] was 5 (35.7) and the Neutropenia [10] was 3 (21.4). For the same compound, the Pyrexia [10] was 4 (28.6), the Vomiting [10] was 3 (21.4) and the “Abdominal pain (upper abdominal pain for group II)” value [11] was 0 (0.0). The “Any AE” value [11] was 11 (78.6), the Ascites [11] was 1 (7.1) and the Decreased appetite [11] was 0 (0.0). The Decreased platelet count [11] was 0 (0.0), the Diarrhea [11] was 0 (0.0) and the Fatigue [11] was 0 (0.0). For the same compound, the Hyperuricemia [11] was 2 (14.3), the Hypoalbuminemia [11] was 1 (7.1) and the “Increased ALT” value [11] was 2 (14.3). The “Increased AST” value [11] was 3 (21.4), the Increased blood bilirubin [11] was 0 (0.0) and the Lymphopenia [11] was 2 (14.3). For the same compound, the Malaise [11] was 0 (0.0), the Malignant neoplasm progression [11] was 2 (14.3) and the Nausea [11] was 0 (0.0). For the same compound, the Neutropenia [11] was 2 (14.3), the Pyrexia [11] was 0 (0.0) and the Vomiting [11] was 0 (0.0). The “Discontinuation of nintedanib due to AEs” value (both groups) was “No patients discontinued nintedanib due to adverse events; also recorded: No patients discontinued nintedanib due to AEs”, the “Drug-related fatal AEs” value (both groups) was “No drug‐related fatal AEs were reported” and the “Hypertension at grade ≥3” value (both groups) was “not reported by any patients”. For the same compound, the “Ascites, any grade” value (group I) was 6.3%, the “Bleeding, incidence” value (group I) was 12.5% and the “Decreased appetite, any grade” value (group I) was 37.5%. The “Diarrhea, any grade” value (group I) was 50.0%, the “Fatigue, any grade” value (group I) was 18.8% and the Hand-foot skin reaction (group I) was “one patient in group I”. The “Hypertension, incidence” value (group I) was 12.5%, the “Hypoalbuminemia, any grade” value (group I) was 12.5% and the “Increased AST, any grade” value (group I) was 25.0%. The “Nausea, any grade” value (group I) was 43.8%, the “Serious AEs considered drug-related by the investigator” value (group I) was “grade 3 immune thrombocytopenic purpura and grade 3 hyponatremia” and the “Thromboembolic events at grade ≥3” value (group I) was “no patients in group I”. The “Thromboembolic events, incidence” value (group I) was 0.0%, the “Vomiting, any grade” value (group I) was 37.5% and the “Patients with dose reduction of nintedanib due to AEs” value (group I (five patients, all on 200 mg)) was 31% and 31.3%. The “Patients with serious AEs (all requiring hospitalization)” value (group I (four patients)) was 25.0%, the “Patients with adverse events at grade ≥3” value (group I (seven patients)) was 43.8% and the “Ascites, any grade” value (group II) was 50.0%. The “Bleeding at grade ≥3” value (group II) was “no patients in group II”, the “Bleeding, incidence” value (group II) was 14.3% and the “Decreased appetite, any grade” value (group II) was 50.0%. The “Diarrhea, any grade” value (group II) was 42.9%, the “Fatigue, any grade” value (group II) was 35.7% and the Hand-foot skin reaction (group II) was “no patients in group II”. The “Hypertension, incidence” value (group II) was 21.4%, the “Hypoalbuminemia, any grade” value (group II) was 42.9% and the “Increased AST, any grade” value (group II) was 35.7%. The “Nausea, any grade” value (group II) was 35.7%, the “Serious AEs considered drug-related by the investigator” value (group II) was “grade 2 gastroenteritis, grade 3 drug‐induced liver injury, and grade 2 pyrexia” and the “Thromboembolic events, incidence” value (group II) was 7.1%. The “Vomiting, any grade” value (group II) was 21.4%, the “Patients with adverse events at grade ≥3” value (group II (11 patients)) was 78.6% and the “Thromboembolic events at grade ≥3” value (group II (one patient)) was 7.1%. The “Patients with serious AEs (all requiring hospitalization)” value (group II (six patients)) was 42.9% and the “Patients with dose reduction of nintedanib due to AEs” value (group II (three patients, one from each dose)) was 21% and 21.4%.

Reference: publication PMC5198968 (Cancer Science, 2016)
